Measurements as given in ChEMBL document CHEMBL1125351, “Isobenzofurans as conformationally constrained miconazole analogues with improved antifungal potency” (1992).
Converted amounts (≈) assume the structure as drawn. “And” between values parts separate entries of the source, which are not always exact repeats. Equal values may be shown once.

Tested on: Candida tropicalis
Assay: Minimum inhibitory concentration against Candida tropicalis using eagles minimum essential medium (EMEM)
Assay type: functional
Conditions: not given
Outline: (§1)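 Candida MICs in Eagle's minimum essential medium, pH 7.0. Compounds in DMSO or ethanol were serially diluted in medium, inoculated and incubated at 37 °C under CO₂. […] The summary value is the geometric mean of the MICs across strains.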
Molecule Clc1ccc(C2(Cn3ccnc3)OCc3ccccc32)c(Cl)c1 (centres undefined) has an MIC of under 0.031 µg/mL.
In the case of Clc1ccc(C2(Cn3cncn3)OCc3ccccc32)cc1 (centres undefined), the MIC is reported as under 0.031 µg/mL.
Clc1ccc(C2(Cn3ccnc3)OCc3ccccc32)cc1 (centres undefined) gave an MIC of 0.125 µg/mL (≈ 0.402 µM).

Tested on: Candida albicans
Assay: Minimum inhibitory concentration against Candida albicans at a pH of 5.7 using SDB medium
Assay type: functional
Conditions: not given
Outline: (§2)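 Broth dilution in Sabouraud dextrose broth, pH 5.7. Compounds dissolved in DMSO or ethanol, serially diluted in medium, inoculated and incubated at 27 °C. Wells read visually at 48 h. MIC is the lowest concentration giving complete growth inhibition.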
Clc1ccc(C2(Cn3ccnc3)OCc3ccccc32)c(Cl)c1 (centres undefined) showed an MIC of 32 µg/mL (≈ 92.7 µM).
In the case of Clc1ccc(C2(Cn3cncn3)OCc3ccccc32)cc1 (centres undefined), the MIC is reported as 64 µg/mL (≈ 205 µM).
Molecule Clc1ccc(C2(Cn3ccnc3)OCc3ccccc32)cc1 (centres undefined) has an MIC of 16 µg/mL (≈ 51.5 µM).

Tested on: Trichophyton benhamiae
Assay: Minimum inhibitory concentration against Trichophyton mentagrophytes at a pH of 5.7 using SDB medium
Assay type: functional, Arthroderma benhamiae
Conditions: not given
Outline: (§3)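 Dermatophyte isolates tested by serial broth dilution in SDB, pH 5.7. Compound stocks in DMSO or ethanol, incubated at 27 °C, and growth read visually at 72 h. MIC is the lowest concentration with no visible growth. The summary value is the geometric mean of the MICs across the organisms.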
Molecule Clc1ccc(C2(Cn3ccnc3)OCc3ccccc32)c(Cl)c1 (centres undefined) has an MIC of under 0.031 µg/mL.
For Clc1ccc(C2(Cn3cncn3)OCc3ccccc32)cc1 (centres undefined), the MIC was 1 µg/mL (≈ 3.21 µM).
Clc1ccc(C2(Cn3ccnc3)OCc3ccccc32)cc1 (centres undefined) gave an MIC of 2 µg/mL (≈ 6.44 µM).

Tested on: Cricetinae gen. sp.
Assay: Inhibition of Vaginal Candida (C-43 strain) infection in Hamsters, estimated as Percent Area under curve at 0.05 % concentration after 8 days of administration
Assay type: functional, Cricetulus griseus
Conditions: not given
Outline: (§4)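 Hamster vaginal C. albicans infection (strains C43 or C60; 10 animals per compound). From day 5 post-infection, a cotton pellet holding 0.15 mL of 0.05% or 0.01% (w/w) compound in EtOH–PEG 400–glycerol (10:45:45) was inserted once daily for 4 or 8 days. Vaginal swabs were filtered and the filters cultured on SDA at 37 °C for 48 h. Read-out was the area under the % negative cultures versus time curve.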
With Clc1ccc(C2(Cn3ccnc3)OCc3ccccc32)cc1 (centres undefined) the Inhibition was 89%.

Tested on: Candida albicans
Assay: Minimum inhibitory concentration against Candida stellatoidea at a pH of 5.7 using SDB medium
Assay type: functional
Conditions: not given
Outline: as §2
With Clc1ccc(C2(Cn3ccnc3)OCc3ccccc32)c(Cl)c1 (centres undefined) the MIC was 32 µg/mL (≈ 92.7 µM).
Clc1ccc(C2(Cn3cncn3)OCc3ccccc32)cc1 (centres undefined) gave an MIC of 32 µg/mL (≈ 103 µM).
Molecule Clc1ccc(C2(Cn3ccnc3)OCc3ccccc32)cc1 (centres undefined) has an MIC of 32 µg/mL (≈ 103 µM).

Tested on: Cavia porcellus
Assay: In vivo inhibition of topical Trichophyton infection in Guinea Pig during drug administration
Assay type: functional
Conditions: not given
Outline: (§5)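 Guinea pigs (5 per compound) infected with T. mentagrophytes D24 by swabbing a homogenate onto shaven, abraded skin. From day 4 post-infection, 0.25% (w/v) compound in EtOH–PEG 400–glycerol (10:45:45) was rubbed in topically twice daily for 10 days. Hair samples were cultured on SDA at 27 °C for up to 16 days. Read-outs were the % negative cultures and the day each animal became culture-negative.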
Clc1ccc(C2(Cn3ccnc3)OCc3ccccc32)cc1 (centres undefined) gave a Culture negative of 90%.

Species on record: Cavia porcellus
Assay: Lession score which is determined as number of animals minus days to become negative
Assay type: functional
Conditions: not given
Outline: as §5
For Clc1ccc(C2(Cn3ccnc3)OCc3ccccc32)cc1 (centres undefined), the Lesion score was 3 and >2.

Tested on: Microsporum canis
Assay: Minimum inhibitory concentration against Microsporum canis at a pH of 5.7 using SDB medium
Assay type: functional
Conditions: not given
Outline: as §3
Clc1ccc(C2(Cn3ccnc3)OCc3ccccc32)c(Cl)c1 (centres undefined) showed an MIC of under 0.031 µg/mL.
For Clc1ccc(C2(Cn3cncn3)OCc3ccccc32)cc1 (centres undefined), the MIC was 1 µg/mL (≈ 3.21 µM).
For Clc1ccc(C2(Cn3ccnc3)OCc3ccccc32)cc1 (centres undefined), the MIC was 2 µg/mL (≈ 6.44 µM).

Tested on: Nannizzia gypsea
Assay: Minimum inhibitory concentration against Microsporum gypseum at a pH of 5.7 using SDB medium
Assay type: functional
Conditions: not given
Outline: as §3
Molecule Clc1ccc(C2(Cn3ccnc3)OCc3ccccc32)c(Cl)c1 (centres undefined) has an MIC of 0.5 µg/mL (≈ 1.45 µM).
Work on Clc1ccc(C2(Cn3cncn3)OCc3ccccc32)cc1 (centres undefined) yielded an MIC of 4 µg/mL (≈ 12.8 µM).
In the case of Clc1ccc(C2(Cn3ccnc3)OCc3ccccc32)cc1 (centres undefined), the MIC is reported as 4 µg/mL (≈ 12.9 µM).

Tested on: Arthrodermataceae
Assay: Compound is evaluated for geometric mean of MIC values of dermatophytes
Assay type: functional
Design: unit not given beside the values
Conditions: not given
Outline: as §3
Clc1ccc(C2(Cn3ccnc3)OCc3ccccc32)c(Cl)c1 (centres undefined) showed a Geometric mean of under 0.04.
Molecule Clc1ccc(C2(Cn3cncn3)OCc3ccccc32)cc1 (centres undefined) has a Geometric mean of under 0.57.
In the case of Clc1ccc(C2(Cn3ccnc3)OCc3ccccc32)cc1 (centres undefined), the Geometric mean is reported as under 0.86.

Tested on: Cricetinae gen. sp.
Assay: Inhibition of Vaginal Candida (C-60 strain) infection in Hamsters, estimated as Percent Area under curve at 0.05 % concentration after 8 days of administration
Assay type: functional, Cricetulus griseus
Conditions: not given
Outline: as §4
In the case of Clc1ccc(C2(Cn3ccnc3)OCc3ccccc32)cc1 (centres undefined), the Inhibition is reported as 88%.

Tested on: not listed separately
Assay: Geometric mean for the above three species of Candida, tested in EMEM medium
Assay type: functional
Conditions: not given
Outline: as §1
Clc1ccc(C2(Cn3ccnc3)OCc3ccccc32)c(Cl)c1 (centres undefined) gave a Geometric mean of under 0.02.
In the case of Clc1ccc(C2(Cn3cncn3)OCc3ccccc32)cc1 (centres undefined), the Geometric mean is reported as under 0.02.
Molecule Clc1ccc(C2(Cn3ccnc3)OCc3ccccc32)cc1 (centres undefined) has a Geometric mean of under 0.03.

Tested on: Candida
Assay: Compound is evaluated for geometric mean of MIC values of Candida species
Assay type: functional
Design: unit not given beside the values
Conditions: not given
With Clc1ccc(C2(Cn3ccnc3)OCc3ccccc32)c(Cl)c1 (centres undefined) the Geometric mean was 7.2.
Molecule Clc1ccc(C2(Cn3cncn3)OCc3ccccc32)cc1 (centres undefined) has a Geometric mean of 16.
For Clc1ccc(C2(Cn3ccnc3)OCc3ccccc32)cc1 (centres undefined), the Geometric mean was 7.2.

Tested on: Cricetinae gen. sp.
Assay: Inhibition of Vaginal Candida (C-60 strain) infection in Hamsters, estimated as Percent Area under curve at 0.05 % concentration after 4 days of administration
Assay type: functional, Cricetulus griseus
Conditions: not given
Outline: as §4
For Clc1ccc(C2(Cn3ccnc3)OCc3ccccc32)c(Cl)c1 (centres undefined), the Inhibition was 94%.
With Clc1ccc(C2(Cn3ccnc3)OCc3ccccc32)cc1 (centres undefined) the Inhibition was 88%.

Tested on: Epidermophyton floccosum
Assay: Minimum inhibitory concentration against Epidermophyton floccosum at a pH of 5.7 using SDB medium
Assay type: functional
Conditions: not given
Outline: as §3
Clc1ccc(C2(Cn3ccnc3)OCc3ccccc32)c(Cl)c1 (centres undefined) gave an MIC of 0.063 µg/mL (≈ 0.182 µM).
Work on Clc1ccc(C2(Cn3cncn3)OCc3ccccc32)cc1 (centres undefined) yielded an MIC of under 0.031 µg/mL.
Molecule Clc1ccc(C2(Cn3ccnc3)OCc3ccccc32)cc1 (centres undefined) has an MIC of under 0.031 µg/mL.

Tested on: Candida parapsilosis
Assay: Minimum inhibitory concentration against Candida parapsilosis at a pH of 5.7 using SDB medium
Assay type: functional
Conditions: Lodderomyces parapsilosis
Outline: as §2
With Clc1ccc(C2(Cn3ccnc3)OCc3ccccc32)c(Cl)c1 (centres undefined) the MIC was under 0.031 µg/mL.
For Clc1ccc(C2(Cn3cncn3)OCc3ccccc32)cc1 (centres undefined), the MIC was 1 µg/mL (≈ 3.21 µM).
Work on Clc1ccc(C2(Cn3ccnc3)OCc3ccccc32)cc1 (centres undefined) yielded an MIC of 0.25 µg/mL (≈ 0.804 µM).

Tested on: Candida albicans
Assay: Minimum inhibitory concentration against Candida stellatoidea using eagles minimum essential medium (EMEM)
Assay type: functional
Conditions: not given
Outline: as §1
With Clc1ccc(C2(Cn3ccnc3)OCc3ccccc32)c(Cl)c1 (centres undefined) the MIC was under 0.031 µg/mL.
With Clc1ccc(C2(Cn3cncn3)OCc3ccccc32)cc1 (centres undefined) the MIC was under 0.031 µg/mL.
With Clc1ccc(C2(Cn3ccnc3)OCc3ccccc32)cc1 (centres undefined) the MIC was under 0.031 µg/mL.

Tested on: Candida albicans
Assay: Minimum inhibitory concentration against Candida albicans using eagles minimum essential medium (EMEM)
Assay type: functional
Conditions: not given
Outline: as §1
Work on Clc1ccc(C2(Cn3ccnc3)OCc3ccccc32)c(Cl)c1 (centres undefined) yielded an MIC of under 0.031 µg/mL.
Clc1ccc(C2(Cn3cncn3)OCc3ccccc32)cc1 (centres undefined) showed an MIC of under 0.031 µg/mL.
With Clc1ccc(C2(Cn3ccnc3)OCc3ccccc32)cc1 (centres undefined) the MIC was under 0.031 µg/mL.

Tested on: Cavia porcellus
Assay: In vivo inhibition of topical Trichophyton infection in Guinea Pig after drug administration
Assay type: functional
Conditions: not given
Outline: as §5
Molecule Clc1ccc(C2(Cn3ccnc3)OCc3ccccc32)cc1 (centres undefined) has a Culture negative of 87%.

Tested on: Cricetinae gen. sp.
Assay: Inhibition of Vaginal Candida (C-60 strain) infection in Hamsters, estimated as Percent Area under curve at 0.01 % concentration after 4 days of administration
Assay type: functional, Cricetulus griseus
Conditions: not given
Outline: as §4
For Clc1ccc(C2(Cn3ccnc3)OCc3ccccc32)c(Cl)c1 (centres undefined), the Inhibition was 78%.
Clc1ccc(C2(Cn3ccnc3)OCc3ccccc32)cc1 (centres undefined) gave an Inhibition of 30%.

Tested on: Candida tropicalis
Assay: Minimum inhibitory concentration against Candida tropicalis at a pH of 5.7 using SDB medium
Assay type: functional
Conditions: not given
Outline: as §2
For Clc1ccc(C2(Cn3ccnc3)OCc3ccccc32)c(Cl)c1 (centres undefined), the MIC was 32 µg/mL (≈ 92.7 µM).
For Clc1ccc(C2(Cn3cncn3)OCc3ccccc32)cc1 (centres undefined), the MIC was 64 µg/mL (≈ 205 µM).
Work on Clc1ccc(C2(Cn3ccnc3)OCc3ccccc32)cc1 (centres undefined) yielded an MIC of 16 µg/mL (≈ 51.5 µM).

Tested on: Trichophyton rubrum
Assay: Minimum inhibitory concentration against Trichophyton rubrum at a pH of 5.7 using SDB medium
Assay type: functional
Conditions: not given
Outline: as §3
Work on Clc1ccc(C2(Cn3ccnc3)OCc3ccccc32)c(Cl)c1 (centres undefined) yielded an MIC of under 0.031 µg/mL.
In the case of Clc1ccc(C2(Cn3cncn3)OCc3ccccc32)cc1 (centres undefined), the MIC is reported as 1 µg/mL (≈ 3.21 µM).
Molecule Clc1ccc(C2(Cn3ccnc3)OCc3ccccc32)cc1 (centres undefined) has an MIC of 2 µg/mL (≈ 6.44 µM).
